According to paper PMC10582678 (Clinical and Translational Science, 2023):

How the values were obtained:
Type in all cases: in vivo, human
[1] = Plasma pharmacokinetics, multiple ascending doses; settings: for CLss/F / AUC(0-t) / Cmax: mean ± SD; for AUC / Vd/F / concentration at 10 day / half-life / AUC(0-t) / Cmax / Tmax: human, plasma, oral; for AUC(0-t): AUC0-t; for Cmax: C max; for Tmax: T max
Method in brief: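 This was a double-blind, placebo-controlled design with three cohorts of eight (6 active, 2 placebo). Cohorts received oral 200, 400 or 600 mg q.d. for 10 consecutive days, with extra predose trough samples on days 8 and 9. Plasma drug was measured by validated HPLC-tandem accurate mass spectrometry (5.00–5000 ng/mL). Noncompartmental parameters were reported for day 1 and day 10, with Rac(AUC) = AUC0-τ day 10/AUC0-t day 1.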

[2] = Plasma pharmacokinetics, food effect; settings: 600 mg; for half-life / Tmax: human, plasma, oral; for half-life: T1/2, 600 mg, mean ± SD; for Tmax: median (min, max)
Method in brief: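 This was a randomized, open-label, two-period crossover in 12 healthy subjects. Each received one oral 600 mg dose fasted then fed, or the reverse, with a 7-day washout. Drug was quantified by validated HPLC-tandem accurate mass spectrometry (calibration 5.00–5000 ng/mL). Parameters came from noncompartmental analysis.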

[3] = Safety, adverse events, multiple ascending doses
Method in brief: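 Safety was monitored by vital signs, clinical laboratory tests, physical examination, 12-lead ECG, AEs and SAEs. AEs were coded with MedDRA 23.1 and graded by CTCAE 5.0. Subjects were discharged 6 days after the last dose, with a follow-up visit 8–14 days after the last dose. The safety set comprised randomized subjects who received active drug or placebo and had post-dose safety data.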

[4] = 200 mg, MAD 200 mg q.d., Day 10
[5] = 400 mg, MAD 400 mg q.d., Day 10
[6] = 600 mg, MAD 600 mg q.d., Day 10
[7] = 18 subjects, MAD 200 to 600 mg for 10 days
[8] = MAD 200 mg QD, any grade, n (%)

Compound: N#CN1C[C@H](n2nc(-c3ccc(Oc4ccc(Cl)cn4)cc3)c(C(N)=O)c2N)CCC12CC2 [SN1011, 5-amino-3-(4-((5-chloro-2-pyridinyl)oxy)phenyl)-1-((6R)-4-cyano-4-azaspiro[2.5]octan-6-yl)-1H-pyrazole-4-carboxamide]
- T last ([1]; MAD 200 mg q.d., Day 1, median (min, max)): 23.7 (23.7, 23.8) h
- CLss/F ([1]; MAD 200 mg q.d., Day 10): 27.2 ± 13.4 (49%) L/h
- T last ([1]; MAD 200 mg q.d., Day 10, median (min, max)): 120.0 (72.0, 120.0) h
- T last ([1]; MAD 400 mg q.d., Day 1, median (min, max)): 23.8 (23.7, 23.9) h
- CLss/F ([1]; MAD 400 mg q.d., Day 10): 27.4 ± 6.2 (23%) L/h
- T last ([1]; MAD 400 mg q.d., Day 10, median (min, max)): 120.0 (120.0, 120.0) h
- T last ([1]; MAD 600 mg q.d., Day 1, median (min, max)): 23.8 (23.7, 23.8) h
- CLss/F ([1]; MAD 600 mg q.d., Day 10): 30.0 ± 9.8 (33%) L/h
- T last ([1]; MAD 600 mg q.d., Day 10, median (min, max)): 120.0 (96.0, 120.0) h
- AUC ([1]; 200 mg): 8690 ± 3420 ng·h/mL
- Vd/F ([1]; 200 mg): 728 ± 161 L
- concentration at 10 day ([1]; 200 mg): 257 ± 111 ng/mL
- half-life ([1]; 200 mg): 20.5 ± 5.3 h
- AUC(0-t) ([1]; 200 mg, MAD 200 mg q.d., Day 1): 4280 ± 1130 ng·h/mL
- AUC(0-t) [1, 4]: 17300 ng·h/mL
- Cmax ([1]; 200 mg, MAD 200 mg q.d., Day 1, N = 5): 260 ± 54.8 ng/mL
- Cmax [1, 4]: 516 ± 172 ng/mL
- Tmax ([1]; 200 mg, MAD 200 mg q.d., Day 1, median (min, max)): 3 h
- Tmax ([1]; 200 mg, MAD 200 mg q.d., Day 10, median (min, max)): 3 h
- AUC ([1]; 400 mg): 15200 ng·h/mL
- Vd/F ([1]; 400 mg): 736 ± 181 L
- concentration at 10 day ([1]; 400 mg): 419 ± 121 ng/mL
- half-life ([1]; 400 mg): 19 ± 5.4 h
- AUC(0-t) ([1]; 400 mg, MAD 400 mg q.d., Day 1): 9170 ± 1640 ng·h/mL
- AUC(0-t) [1, 5]: 26400 ng·h/mL
- Cmax ([1]; 400 mg, MAD 400 mg q.d., Day 1): 727 ± 183 ng/mL
- Cmax [1, 5]: 1070 ± 234 ng/mL
- Tmax ([1]; 400 mg, MAD 400 mg q.d., Day 1, median (min, max)): 4 h
- Tmax ([1]; 400 mg, MAD 400 mg q.d., Day 10, median (min, max)): 3.5 h
- AUC ([1]; 600 mg): 22000 ng·h/mL
- Vd/F ([1]; 600 mg): 872 ± 345 L
- concentration at 10 day ([1]; 600 mg): 531 ± 264 ng/mL
- half-life ([1]; 600 mg): 20.4 ± 4.1 h
- AUC(0-t) ([1]; 600 mg, MAD 600 mg q.d., Day 1): 12200 ng·h/mL
- AUC(0-t) [1, 6]: 40300 ng·h/mL
- Cmax ([1]; 600 mg, MAD 600 mg q.d., Day 1): 910 ± 332 ng/mL
- Cmax [1, 6]: 1600 ± 497 ng/mL
- Tmax ([1]; 600 mg, MAD 600 mg q.d., Day 1, median (min, max)): 4 h
- Tmax ([1]; 600 mg, MAD 600 mg q.d., Day 10, median (min, max)): 2.5 h
- Tmax ([1]; MAD, steady-state conditions, across 200-600 mg q.d.): 2.5 to 3.5 h
- steady-state in the plasma achieved on ([1]; once daily administration): 8 days
- AUC0-inf, Geometric Mean Ratio ([2]; fed state to fasted state): 93.76%
- AUC0-t, Geometric Mean Ratio ([2]; fed state to fasted state): 92.79%
- Cmax, Geometric Mean Ratio ([2]; fed state to fasted state): 97.08%
- half-life ([2]; Fasted): 24.3 ± 8.7 h
- half-life ([2]; Fed): 26.6 ± 13.3 h
- Tmax ([2]; Fasted): 4 h
- Tmax ([2]; Fed): 6 h
- blood triglycerides increased [3, 7]: 33.3%
- leucocyte count decreased [3, 7]: 22.2%
- neutrophil count decreased [3, 7]: 27.8%
- number of AEs [3, 7]: 34
- subjects who experienced AEs [3, 7]: 66.7%
- subjects with at least a treatment-related AE (TRAE) ([3]; 18 subjects, MAD 200 to 600 mg, all grade 1 or 2): 61.1%
- AEs [3, 8]: 3 (50.0)
- Abdominal discomfort [3, 8]: 0
- Constipation [3, 8]: 0
- Decreased leukocyte count [3, 8]: 1 (16.7)
- Decreased lymphocyte count [3, 8]: 0
- Decreased neutrophil count [3, 8]: 1 (16.7)
- Dermatitis allergic [3, 8]: 0
- Dyspepsia [3, 8]: 0
- Increased ALT [3, 8]: 1 (16.7)
- Increased AST [3, 8]: 1 (16.7)
- Increased blood bilirubin [3, 8]: 1 (16.7)
- Increased blood creatinine [3, 8]: 0
- Lethargy [3, 8]: 0
